In ChEMBL document CHEMBL1142537, “Spirocyclic benzopyran-based derivatives as new anti-ischemic activators of mitochondrial ATP-sensitive potassium channel” (J Med Chem, 2008):
Active and inactive are the calls of the source. No cut-off for these calls is given here.

What was measured:
Rattus norvegicus [1] = experiment: Cardioprotective activity in Langendorff perfused Wistar rat assessed as rate pressure product at 40 mg/kg, ip recorded after 30 mins of global ischemia followed by 120 mins of reperfusion; assay type: functional; conditions: route intraperitoneal
Outline: (§1)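 Adult male Wistar rats (260-350 g) given the compound ip in DMSO (40 mg/kg; cromakalim 1 mg/kg), then after 2 h anaesthetised with pentobarbital (100 mg/kg ip) and heparinized (100 UI ip). Hearts on Langendorff apparatus with an LV balloon (end-diastolic 5-10 mmHg). 30 min equilibration, 30 min global no-flow ischemia, 120 min reperfusion. RPP at 120 min expressed as % of preischemic RPP.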

Aorta [2] = experiment: Vasorelaxation activity in Wistar rat thoracic aortic ring assessed as inhibition of KCl-induced contraction at 100 uM relative to KCl; assay type: functional
Outline: (§2)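 Endothelium-denuded rat aortic rings recorded isometrically, equilibrated 60 min. Denudation checked with ACh (10 µM) on KCl (20 mM) tone; rings relaxing ≥10% discarded. Rings contracted with 20 mM KCl, then given 3-fold cumulative concentrations from 10 nM to 100 µM.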

Rattus norvegicus [3] = experiment: Antiischemic activity in Langendorff perfused Wistar rat assessed as ratio of ischemic area to total area at 40 mg/kg, ip; assay type: functional; conditions: route intraperitoneal
Aorta [4] = experiment: Vasorelaxation activity in Wistar rat thoracic aortic ring assessed as inhibition of KCl-induced contraction; assay type: functional, tissue-based; outline: as §2
Rattus norvegicus [5] = experiment: Cardioprotective activity in Langendorff perfused Wistar rat assessed as rate pressure product at 40 mg/kg, ip recorded after 30 mins of ischemia followed by 120 mins of reperfusion in presence of 5-hydroxydecanoic acid; assay type: functional, organism-based; design: dose 40 mg/kg
Outline: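 In this series the mito-KATP blocker 5-hydroxydecanoic acid (10 mg/kg, in water) was given 20 min before the ip compound (40 mg/kg). The Langendorff protocol was then run: 30 min global ischemia, 120 min reperfusion. RPP at 120 min expressed as % of preischemic value.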

Rattus norvegicus [6] = experiment: Hypotensive activity in normotensive Wistar rat assessed as systolic blood pressure at 1 mg/kg, ip after 90 mins; assay type: functional, organism-based; design: dose 1 mg/kg; conditions: Artery
Outline: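 Male 10-week-old normotensive Wistar rats (250 g), heparinized (100 UI ip) and anaesthetised with pentobarbital (60 mg/kg). Tail warmed 20 min under IR lamp, basal systolic pressure taken by tail-cuff. Cromakalim given ip at 1 mg/kg, groups of five. Systolic pressure recorded every 30 min for 90 min, as % of basal.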

Rattus norvegicus [7] = experiment: Cardioprotective activity in Langendorff perfused Wistar rat assessed as rate pressure product at 1 mg/kg, ip recorded after 30 mins of global ischemia followed by 120 mins of reperfusion; assay type: functional; conditions: route intraperitoneal; outline: as §1

CC1(C)CC2(CN(Cc3ccc(N)cc3)C(=O)CO2)c2ccccc2O1 (racemic)
Activity (Rattus norvegicus [1]): 53% | Emax at 100 µM (Aorta [2]): 12.5% | Ratio (Rattus norvegicus [3]): 19%

CC1(C)CC2(CN(Cc3ccc(NS(C)(=O)=O)cc3)C(=O)CO2)c2ccccc2O1 (racemic)
Activity (Rattus norvegicus [1]): 70% | Emax at 100 µM (Aorta [2]): 98% | IC50 (Aorta [4]): 2.95 µM | Ratio (Rattus norvegicus [3]): 23%

Cc1ccc(CN2CCOC3(C2)CC(C)(C)Oc2ccc(Br)cc23)cc1 (racemic)
Activity (Rattus norvegicus [1]): 57% | Ratio (Rattus norvegicus [3]): 29%

COc1ccc(CN2CCOC3(C2)CC(C)(C)Oc2ccc(Br)cc23)cc1 (racemic)
Activity (Rattus norvegicus [1]): 60% | Emax at 100 µM (Aorta [2]): 61.6% | IC50 (Aorta [4]): 34.7 µM | Ratio (Rattus norvegicus [3]): 10%

COc1ccc(CN2CC3(CC(C)(C)Oc4ccc(Br)cc43)OCC2=O)cc1 (racemic)
Activity (Rattus norvegicus [1]): 76% | Emax at 100 µM (Aorta [2]): 91.8% | IC50 (Aorta [4]): 3.02 µM | Ratio (Rattus norvegicus [3]): 16%

COc1ccccc1CN1CC2(CC(C)(C)Oc3ccccc32)OCC1=O (racemic)
Activity (Rattus norvegicus [1]): 36% | Ratio (Rattus norvegicus [3]): 25%

CC1(C)CC2(CN(Cc3ccccc3)CCO2)c2ccccc2O1 (racemic)
Activity (Rattus norvegicus [1]): 77% | Activity (Rattus norvegicus [5]): inactive | Emax at 100 µM (Aorta [2]): 85.9% | IC50 (Aorta [4]): 6.76 µM | Ratio (Rattus norvegicus [3]): 18%

CC(=O)Nc1ccc(CN2CC3(CC(C)(C)Oc4ccc(Br)cc43)OCC2=O)cc1 (racemic)
Emax at 100 µM (Aorta [2]): 69.7%

CC1(C)CC2(CN(Cc3ccc(Br)cc3)C(=O)CO2)c2cc(Br)ccc2O1 (racemic)
Activity (Rattus norvegicus [1]): 23% | Ratio (Rattus norvegicus [3]): 47%

COc1ccccc1CN1CCOC2(C1)CC(C)(C)Oc1ccccc12 (racemic)
Activity (Rattus norvegicus [1]): 65% | Ratio (Rattus norvegicus [3]): 34%

COc1cccc(CN2CC3(CC(C)(C)Oc4ccc(Br)cc43)OCC2=O)c1 (racemic)
Activity (Rattus norvegicus [1]): 27% | Ratio (Rattus norvegicus [3]): 29%

CC1=Nc2ccc(Cl)cc2S(=O)(=O)N1 [DIAZOXIDE]
Activity (Rattus norvegicus [5]): inactive | Ratio (Rattus norvegicus [3]): 28%

COc1ccc(CN2CC3(CC(C)(C)Oc4ccccc43)OCC2=O)cc1 (racemic)
Activity (Rattus norvegicus [1]): 27% | Ratio (Rattus norvegicus [3]): 29%

CC1(C)CC2(CN(Cc3ccc(NS(C)(=O)=O)cc3)CCO2)c2ccccc2O1 (racemic)
Activity (Rattus norvegicus [1]): 23% | Emax at 100 µM (Aorta [2]): 80.6% | IC50 (Aorta [4]): 15.5 µM | Ratio (Rattus norvegicus [3]): 35%

CC1(C)CC2(CN(Cc3ccc(C(F)(F)F)cc3)C(=O)CO2)c2cc(Br)ccc2O1 (racemic)
Activity (Rattus norvegicus [1]): 47% | Ratio (Rattus norvegicus [3]): 42%

CC1(C)CC2(CN(Cc3ccc(Br)cc3)CCO2)c2ccccc2O1 (racemic)
Activity (Rattus norvegicus [1]): 43% | Ratio (Rattus norvegicus [3]): 35%

Cc1ccc(CN2CCOC3(C2)CC(C)(C)Oc2ccccc23)cc1 (racemic)
Activity (Rattus norvegicus [1]): 35% | Ratio (Rattus norvegicus [3]): 47%

CC1(C)CC2(CN(Cc3ccc(NS(C)(=O)=O)cc3)CCO2)c2cc(Br)ccc2O1 (racemic)
Activity (Rattus norvegicus [5]): inactive | Emax at 100 µM (Aorta [2]): 98.1%

CC1(C)CC2(CN(Cc3ccc(C(F)(F)F)cc3)CCO2)c2cc(Br)ccc2O1 (racemic)
Activity (Rattus norvegicus [1]): 84% | Emax at 100 µM (Aorta [2]): 57.8% | IC50 (Aorta [4]): 17.8 µM | Ratio (Rattus norvegicus [3]): 5%

CC1(C)CC2(CN(Cc3ccccc3)CCO2)c2cc(Br)ccc2O1 (racemic)
Activity (Rattus norvegicus [1]): 42% | Ratio (Rattus norvegicus [3]): 31%

Cc1ccc(CN2CC3(CC(C)(C)Oc4ccccc43)OCC2=O)cc1 (racemic)
Activity (Rattus norvegicus [1]): 44% | Ratio (Rattus norvegicus [3]): 23%

CC1(C)CC2(CN(Cc3ccc(NS(C)(=O)=O)cc3)C(=O)CO2)c2cc(Br)ccc2O1 (racemic)
Activity (Rattus norvegicus [5]): inactive | Emax at 100 µM (Aorta [2]): 86.8%

COc1ccccc1CN1CC2(CC(C)(C)Oc3ccc(Br)cc32)OCC1=O (racemic)
Activity (Rattus norvegicus [1]): 42% | Ratio (Rattus norvegicus [3]): 28%

COc1cccc(CN2CC3(CC(C)(C)Oc4ccccc43)OCC2=O)c1 (racemic)
Activity (Rattus norvegicus [1]): 29% | Ratio (Rattus norvegicus [3]): 41%

COc1ccccc1CN1CCOC2(C1)CC(C)(C)Oc1ccc(Br)cc12 (racemic)
Activity (Rattus norvegicus [1]): 59% | Ratio (Rattus norvegicus [3]): 30%

Cc1ccc(CN2CC3(CC(C)(C)Oc4ccc(Br)cc43)OCC2=O)cc1 (racemic)
Activity (Rattus norvegicus [1]): 38% | Ratio (Rattus norvegicus [3]): 22%

COc1cccc(CN2CCOC3(C2)CC(C)(C)Oc2ccc(Br)cc23)c1 (racemic)
Activity (Rattus norvegicus [1]): 42% | Ratio (Rattus norvegicus [3]): 29%

CC(=O)Nc1ccc(CN2CCOC3(C2)CC(C)(C)Oc2ccc(Br)cc23)cc1 (racemic)
Emax at 100 µM (Aorta [2]): 99.8%

CC1(C)Oc2ccc(C#N)cc2C(N2CCCC2=O)C1O (stereo not drawn) [CROMAKALIM]
Activity (Rattus norvegicus [6]): Active | Activity (Rattus norvegicus [5]): inactive | Activity (Rattus norvegicus [7]): 94%

CC1(C)CC2(CN(Cc3ccc(C(F)(F)F)cc3)CCO2)c2ccccc2O1 (racemic)
Activity (Rattus norvegicus [1]): 34% | Emax at 100 µM (Aorta [2]): 59.9% | IC50 (Aorta [4]): 22.9 µM | Ratio (Rattus norvegicus [3]): 31%

CC(=O)Nc1ccc(CN2CCOC3(C2)CC(C)(C)Oc2ccccc23)cc1 (racemic)
Emax at 100 µM (Aorta [2]): 76.6%

CC1(C)CC2(CN(Cc3ccc(C(F)(F)F)cc3)C(=O)CO2)c2ccccc2O1 (racemic)
Activity (Rattus norvegicus [1]): 2% | Emax at 100 µM (Aorta [2]): 101% | IC50 (Aorta [4]): 7.08 µM | Ratio (Rattus norvegicus [3]): 53%

CC1(C)CC2(CN(Cc3ccccc3)C(=O)CO2)c2cc(Br)ccc2O1 (racemic)
Activity (Rattus norvegicus [1]): 37% | Emax at 100 µM (Aorta [2]): 65.8% | IC50 (Aorta [4]): 14.5 µM | Ratio (Rattus norvegicus [3]): 43%

CC1(C)CC2(CN(Cc3ccccc3)C(=O)CO2)c2ccccc2O1 (racemic)
Activity (Rattus norvegicus [1]): 35% | Emax at 100 µM (Aorta [2]): 55.3% | IC50 (Aorta [4]): 28.2 µM | Ratio (Rattus norvegicus [3]): 33%

COc1cccc(CN2CCOC3(C2)CC(C)(C)Oc2ccccc23)c1 (racemic)
Activity (Rattus norvegicus [1]): 38% | Ratio (Rattus norvegicus [3]): 17%

CC1(C)CC2(CN(Cc3ccc(N)cc3)CCO2)c2ccccc2O1 (racemic)
Activity (Rattus norvegicus [1]): 58% | Emax at 100 µM (Aorta [2]): 52.3% | IC50 (Aorta [4]): 28.2 µM | Ratio (Rattus norvegicus [3]): 25%

CC1(C)CC2(CN(Cc3ccc(N)cc3)CCO2)c2cc(Br)ccc2O1 (racemic)
Activity (Rattus norvegicus [1]): 30% | Ratio (Rattus norvegicus [3]): 39%

CC1(C)CC2(CN(Cc3ccc(Br)cc3)C(=O)CO2)c2ccccc2O1 (racemic)
Activity (Rattus norvegicus [1]): 80% | Emax at 100 µM (Aorta [2]): 89.2% | IC50 (Aorta [4]): 4.9 µM | Ratio (Rattus norvegicus [3]): 23%

COc1ccc(CN2CCOC3(C2)CC(C)(C)Oc2ccccc23)cc1 (racemic)
Activity (Rattus norvegicus [1]): 61% | Ratio (Rattus norvegicus [3]): 26%

CC1(C)CC2(CN(Cc3ccc(Br)cc3)CCO2)c2cc(Br)ccc2O1 (racemic)
Activity (Rattus norvegicus [1]): 53% | Ratio (Rattus norvegicus [3]): 16%

CC(=O)Nc1ccc(CN2CC3(CC(C)(C)Oc4ccccc43)OCC2=O)cc1 (racemic)
Activity (Rattus norvegicus [5]): inactive | Emax at 100 µM (Aorta [2]): 56.5%

CC1(C)CC2(CN(Cc3ccc(N)cc3)C(=O)CO2)c2cc(Br)ccc2O1 (racemic)
Activity (Rattus norvegicus [1]): 52% | Ratio (Rattus norvegicus [3]): 22%
